Where “and” joins values, the source holds several entries; their conditions need not be identical. Equal values may be shown once.
Key:
[1] = Steady state UV/Vis absorption; assay type: physicochemical; conditions: for ε 355 (extinction coefficient): 355 nm
Laser flash photolysis = assay type: physicochemical; conditions: excitation 355 nm, 30 mJ, 0.4 mM in 5× PBS buffer, pH 7
Outline: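 Transient absorption after a single 355 nm pulse (third harmonic) from a Nd:YAG laser at 30 mJ pulse energy. Test compound at 0.4 mM in 5× PBS buffer, pH 7, in a 1 cm × 1 cm cuvette. The kinetic trace of the transient species, assigned to the nitronate, was followed over time to obtain its decay.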

SMILES	λmax (additional absorption band) [1] [nm]	ε 355 (extinction coefficient) [1] [M⁻¹ cm⁻¹]	extinction coefficient at λmax ([1]; at 365 nm)	time constant of nitronate decay observed at 430 nm (Laser flash photolysis)
N[C@@H](CC(=O)O)C(=O)OC(C(=O)O)c1cc2c(cc1[N+](=O)[O-])OCO2.O=C(O)C(F)(F)F (stereo partly drawn) [1b, α-carboxynitropiperonyl L-aspartate]	365	4060	~ 4000 M^−1 cm^−1	0.87 ms and 0.87 ± 0.04 ms
N[C@@H](CC(=O)O)C(=O)OC(C(=O)O)c1ccccc1[N+](=O)[O-].O=C(O)C(F)(F)F (mixture of isomers) [1a, α-carboxynitrobenzyl L-aspartate]	–	430	–	–

Source: paper PMC9061760 (RSC Advances, 2019)
